Screening results as filed in PubChem.
eIF4H FP inh = inhibitors of RNA binding by human eIF4H; Q15056; eIF4H fluorescence polarization binding assay; inhibition, % at 35 µM; 290,000 tested, 0.94% active;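 note: calls also rest on retests at 20 µM and on dose response follow-up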
MT1-MMP act inh = MT1-MMP (human) activation inhibition; 360,000 tested, 0.061% active; GFP/RFP ratio change, % at 20 µM; HT1080 RFP-PRO-GFP cells, GFP/RFP ratio fluorescence, overnight; percent of plate control window, DMSO zero;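 active = GFP/RFP ratio change of at least 30% with cell ATP level not reduced by more than half and red fluorescence within 50% of control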
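Material: RFP-PRO-GFP reporter HT1080 cells. Dosing: single-point 20 µM compound, 1% DMSO. Controls: DMSO and RFP-L50D-GFP cell wells. Timing: cells overnight before dosing, compound overnight, 37 °C, 5% CO2. Measure: GFP/RFP fluorescence ratio.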
SKN-1 block = blocks SKN-1 activity in C. elegans | C. elegans VP596 Pgst-4::GFP/RFP ratio, acrylamide-induced, 24 h | inhibition, % at 21.8 µM | 360,000 tested, 0.49% active | AID 624304;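 active = interference check ratio from 0.5 to 1.5 plus GFP to RFP signal ratio inhibition reaching or exceeding a fixed threshold, cut at about 30% in these data, passing the limit was not always enough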
PABP FP inh = blocks human PABP binding to poly(A) RNA; P11940; fluorescence polarization; calls only at 35 µM; 290,000 tested, 1% active;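 note: calls also rest on retests at 20 µM and on dose response follow-up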
PABP1 MLLE inh = inhibitors of microRNA-mediated deadenylation, human PABP1 MLLE binding; 360,000 tested, 0.36% active; inhibition, % at 20 µM; GST-MLLE / FITC-PAM2 fluorescence polarization; P11940; in the data active = inhibition above about 35%, passing the limit was not always enough;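 note: plate controls were DMSO wells with GST-MLLE for no effect and wells lacking GST-MLLE protein for full effect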
An asterisk follows results filed as active. An excerpt weighted towards active compounds, which were near 1.8% of everything screened. Unless noted, the rule behind the calls is not given here.

For CCCn1c(=O)c2c(C(=O)OCC)cc(-c3ccco3)nc2n(CCC)c1=O the results were eIF4H FP inh -3, MT1-MMP act inh -1, SKN-1 block 9, PABP FP inh inactive and PABP1 MLLE inh 1.
`Cc1cc(C)c(C(=O)COC(=O)c2c(C)noc2C)cc1C` gave MT1-MMP act inh 2, SKN-1 block 1 and PABP1 MLLE inh 9.
COc1ccc(CNC(=O)C2CCN(c3nnc(N4CCCC4=O)s3)CC2)cc1 was read as eIF4H FP inh 90*, MT1-MMP act inh -1, SKN-1 block -11, PABP FP inh active and PABP1 MLLE inh 3.
Screening CCCCCN1C=CC(=C2C(=O)c3ccccc3C2=O)C=C1 returned eIF4H FP inh 88*, MT1-MMP act inh -4, SKN-1 block 7, PABP FP inh active and PABP1 MLLE inh -3.
For COc1ccc(C(=O)N/C(=C\c2cn(S(=O)(=O)N(C)C)c3ccccc23)C(=O)NCCCN2CCOCC2)cc1 the results were eIF4H FP inh -22, MT1-MMP act inh -2, SKN-1 block -3, PABP FP inh inactive and PABP1 MLLE inh 1.
Screening CCc1ccc(S(=O)(=O)/N=C2/C=C(Sc3ncn[nH]3)C(=O)c3ccccc32)cc1 returned eIF4H FP inh -3, MT1-MMP act inh -66, SKN-1 block 7, PABP FP inh inactive and PABP1 MLLE inh 46*.
Screening O=C(Cn1cnc(S(=O)(=O)N2CCCCC2)c1)NCc1ccco1 returned eIF4H FP inh 2, MT1-MMP act inh 1, SKN-1 block 15, PABP FP inh inactive and PABP1 MLLE inh -1.
Screening CCc1nc2ccccc2c(C(=O)OCC(=O)N(CCOC)c2c(N)n(Cc3ccccc3)c(=O)[nH]c2=O)c1C returned MT1-MMP act inh -18, SKN-1 block 41* and PABP1 MLLE inh 4.
`COC(=O)C[C@@H]1C[C@H]2c3cc(N(C)C)ccc3O[C@H]2[C@H](CO)O1` gave MT1-MMP act inh 1, SKN-1 block -9 and PABP1 MLLE inh -1.
For CCCOC(=O)c1c(NC(=O)C2CCCO2)sc(C(=O)OC)c1C (stereo unspecified) the results were eIF4H FP inh 0, MT1-MMP act inh -6, SKN-1 block -2, PABP FP inh inactive and PABP1 MLLE inh 45*.
For CCC(SC1=NCCS1)C(=O)Nc1ccc(S(N)(=O)=O)cc1 (stereo unspecified) the results were eIF4H FP inh 7, MT1-MMP act inh -1, SKN-1 block -2, PABP FP inh inactive and PABP1 MLLE inh 41*.
O=C1CCCC(O)=C1Sc1cc(Cl)c(Cl)cc1Cl was read as MT1-MMP act inh -4, SKN-1 block -2 and PABP1 MLLE inh 11.
Screening COc1ccc([N+](=O)[O-])cc1NC(=O)CCS(=O)(=O)c1ccc(Br)cc1 returned eIF4H FP inh 96*, MT1-MMP act inh 8, SKN-1 block -6, PABP FP inh inactive and PABP1 MLLE inh 1.
`COc1ccc(OCCNC(=O)c2ccc3nc(C)c(N(C)C(=O)CCc4ccccc4)n3c2)cc1` gave MT1-MMP act inh -4, SKN-1 block -6 and PABP1 MLLE inh -6.
Screening Cc1nc2ccccc2c(=O)n1/N=C/c1ccccc1O returned eIF4H FP inh 3, MT1-MMP act inh 4, SKN-1 block -3, PABP FP inh inactive and PABP1 MLLE inh -2.
COc1ccc(/C=C(\NC(=O)c2ccccc2)C(=O)N/N=C/c2ccncc2)cc1 was read as eIF4H FP inh -1, MT1-MMP act inh 2, SKN-1 block -5, PABP FP inh inactive and PABP1 MLLE inh 10.
c1ccc(Cn2ccc(-c3cnc(-c4ccccc4)s3)n2)cc1 was read as eIF4H FP inh 93*, MT1-MMP act inh 1, SKN-1 block 17, PABP FP inh inactive and PABP1 MLLE inh -6.
Screening CN=c1scc(-c2cccs2)n1/N=C/c1ccc(O)c(O)c1O returned MT1-MMP act inh -6, SKN-1 block 2 and PABP1 MLLE inh 18.
